Measured values published in ChEMBL document CHEMBL2311288, “Discovery of liver-targeted inhibitors of stearoyl-CoA desaturase (SCD1)” (Bioorg Med Chem Lett, 2013).

Tests used:
[1] = AUC (0 to 24 hrs) in CD-1 mouse at 300 mg/kg, po; type: ADME, organism-based; set-up: time < 24 hr, dose 300 mg/kg, route oral; conditions: plasma
Summary of the method: (§1)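 Male CD-1 mice received single daily oral gavage doses of 30, 100 or 300 mg/kg for 2 weeks. Plasma drug levels were determined on Day 13, and exposure was expressed as AUC(0–24 h).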

Rattus norvegicus = test: AUC in rat at 10 mg/kg; type: ADME, organism-based, Plasma; set-up: dose 10 mg/kg; conditions: in vivo
Summary of the method: (§2)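 Rats were given a single 10 mg/kg dose. Plasma exposure (AUC, Cmax) was determined, and drug concentrations in plasma, brain and liver were measured at 6 h post-dose. The liver/plasma ratio was taken from the 6 h levels.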

Mus musculus [2] = test: Toxicity in CD-1 mouse assessed as decrease in relative peri-renal fat weight at 100 to 300 mg/kg, po relative to control; type: organism-based; set-up: dose 100-300 mg/kg, route oral; conditions: in vivo
Mus musculus [3] = test: Toxicity in CD-1 mouse assessed as relative liver weight at 100 mg/kg, po; type: organism-based; set-up: dose 100 mg/kg, route oral; conditions: in vivo
Mus musculus [4] = test: Toxicity in CD-1 mouse assessed as atrophy of the harderian and meibomian glands up to 300 mg/kg, po; type: organism-based; set-up: dose 300 mg/kg, route oral; conditions: in vivo
[5] = Plasma concentration in AKR/J mouse at 10 mg/kg measured after 4 hrs; type: ADME, organism-based; set-up: dose 10 mg/kg
Summary of the method: (§3)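 Male AKR/J mice, 7 weeks old (n = 10/group) and fed a 10% kcal low-fat diet, were given oral doses of 1, 3, 10 or 30 mg/kg. Plasma was collected 4 h after dosing, and drug concentration in that plasma was measured.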

Mus musculus [6] = test: Toxicity in CD-1 mouse assessed as meibomian gland (atrophy, squamous metaplasia) up to 300 mg/kg, po; type: organism-based; set-up: dose 300 mg/kg, route oral; conditions: in vivo
Mus musculus [7] = test: Toxicity in CD-1 mouse assessed as absolute liver weight at 100 mg/kg, po; type: organism-based; set-up: dose 100 mg/kg, route oral; conditions: in vivo
Mus musculus [8] = test: Toxicity in CD-1 mouse assessed as relative liver weight at 300 mg/kg, po; type: organism-based; set-up: dose 300 mg/kg, route oral; conditions: in vivo
[9] = Plasma concentration in AKR/J mouse at 30 mg/kg measured after 4 hrs; type: ADME, organism-based; set-up: dose 30 mg/kg; summary of the method: as §3
Mus musculus [10] = test: Toxicity in CD-1 mouse assessed as inhibition of fatty acid metabolism measured as lesions in eyes and skin at 30 to 300 mg/kg, po for 2 weeks; type: organism-based; set-up: dose 30-300 mg/kg, route oral; conditions: in vivo, 336 h
[11] = AUC (0 to 24 hrs) in CD-1 mouse at 30 mg/kg, po; type: ADME, organism-based; set-up: time < 24 hr, dose 30 mg/kg, route oral; conditions: plasma; summary of the method: as §1
Mus musculus [12] = test: Toxicity in mouse assessed as abnormalities in eyes at 30 mg/kg; type: organism-based; set-up: dose 30 mg/kg; conditions: in vivo
Mus musculus [13] = test: Toxicity in CD-1 mouse assessed as effect on food consumption up to 300 mg/kg, po; type: organism-based; set-up: dose 300 mg/kg, route oral; conditions: in vivo
[14] = Plasma concentration in AKR/J mouse at 3 mg/kg measured after 4 hrs; type: ADME, organism-based; set-up: dose 3 mg/kg; summary of the method: as §3
Mus musculus [15] = test: Toxicity in CD-1 mouse assessed as tubular atrophy of the testes up to 300 mg/kg, po; type: organism-based, Testis; set-up: dose 300 mg/kg, route oral; conditions: in vivo
Mus musculus [16] = test: Toxicity in CD-1 mouse assessed as effect on body weight up to 300 mg/kg, po; type: organism-based; set-up: dose 300 mg/kg, route oral; conditions: in vivo
Mus musculus [17] = test: Toxicity in CD-1 mouse assessed as decrease in absolute peri-renal fat weight at 100 to 300 mg/kg, po relative to control; type: organism-based; set-up: dose 100-300 mg/kg, route oral; conditions: in vivo
Acyl-CoA desaturase 1 = biological target: T1, Acyl-CoA desaturase 1 (Rattus norvegicus, UniProt P07308); test: Inhibition of rat SCD1 by rat microsomal assay
T1 sequence (P07308 whole entry): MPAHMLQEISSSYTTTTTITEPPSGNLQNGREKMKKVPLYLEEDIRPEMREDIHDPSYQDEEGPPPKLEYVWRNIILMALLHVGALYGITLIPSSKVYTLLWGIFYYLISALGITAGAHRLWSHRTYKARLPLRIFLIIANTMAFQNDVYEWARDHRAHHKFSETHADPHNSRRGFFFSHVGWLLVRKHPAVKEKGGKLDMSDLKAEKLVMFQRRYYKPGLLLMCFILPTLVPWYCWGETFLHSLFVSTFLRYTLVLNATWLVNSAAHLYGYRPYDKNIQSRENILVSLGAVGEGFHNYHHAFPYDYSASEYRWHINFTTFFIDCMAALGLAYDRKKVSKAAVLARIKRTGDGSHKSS
Summary of the method: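 Microsomal desaturase activity was measured in 100 mM Tris HCl pH 7.3 with 2 mM NADH and [9,10-3H]stearoyl-CoA for 15 min at room temperature. The reaction was stopped on ice with trichloroacetic acid, then passed through activated charcoal, and tritium in the filtrate was counted. Compounds were tested in 2% DMSO final. Percent inhibition = (total−sample)/(total−blank)×100, with the blank set by 10⁻⁴ M of a standard inhibitor.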

[18] = Plasma concentration in rat at 10 mg/kg measured after 6 hrs; type: ADME, organism-based; set-up: dose 10 mg/kg; summary of the method: as §2
Mus musculus [19] = test: Toxicity in CD-1 mouse assessed as skin atrophy of sebaceous gland up to 300 mg/kg, po; type: organism-based; set-up: dose 300 mg/kg, route oral; conditions: in vivo
[20] = Cmax in rat at 10 mg/kg; type: ADME, organism-based; set-up: dose 10 mg/kg; conditions: in vivo; summary of the method: as §2
[21] = AUC (0 to 24 hrs) in CD-1 mouse at 100 mg/kg, po; type: ADME, organism-based; set-up: time < 24 hr, dose 100 mg/kg, route oral; conditions: plasma; summary of the method: as §1
[22] = Drug level in liver in rat at 10 mg/kg measured after 6 hrs; type: ADME, organism-based; set-up: dose 10 mg/kg; conditions: read-out: Drug uptake; summary of the method: as §2
Mus musculus [23] = test: Toxicity in CD-1 mouse assessed as minimal Leydig cell hyperplasia of the testes at 300 mg/kg, po; type: organism-based, Testis; set-up: dose 300 mg/kg, route oral; conditions: in vivo
[24] = Plasma concentration in AKR/J mouse at 1 mg/kg measured after 4 hrs; type: ADME, organism-based; set-up: dose 1 mg/kg; summary of the method: as §3
Mus musculus [25] = test: Toxicity in mouse assessed as abnormalities in skin at 30 mg/kg; type: organism-based; set-up: dose 30 mg/kg; conditions: in vivo
Mus musculus [26] = test: Toxicity in CD-1 mouse assessed as absolute liver weight at 300 mg/kg, po; type: organism-based; set-up: dose 300 mg/kg, route oral; conditions: in vivo
Mus musculus [27] = test: Toxicity in CD-1 mouse assessed as eyelid atrophy of sebaceous gland up to 300 mg/kg, po; type: organism-based; set-up: dose 300 mg/kg, route oral; conditions: in vivo
Mus musculus [28] = test: Toxicity in CD-1 mouse assessed as eyes (corneal degeneration, inflammation) up to 300 mg/kg, po; type: organism-based, Cornea; set-up: dose 300 mg/kg, route oral; conditions: in vivo
[29] = Ratio of drug level in liver to plasma of rat at 10 mg/kg measured after 6 hrs; type: ADME, organism-based; set-up: dose 10 mg/kg; summary of the method: as §2
Mus musculus [30] = test: Toxicity in CD-1 mouse assessed as article related testes up to 300 mg/kg, po; type: organism-based, Testis; set-up: dose 300 mg/kg, route oral; conditions: in vivo
Mus musculus [31] = test: Toxicity in CD-1 mouse assessed as lacrimation up to 300 mg/kg, po; type: organism-based; set-up: dose 300 mg/kg, route oral; conditions: in vivo
Mus musculus [32] = test: Toxicity in CD-1 mouse assessed as peri-orbital swelling up to 300 mg/kg, po; type: organism-based; set-up: dose 300 mg/kg, route oral; conditions: in vivo
Mus musculus [33] = test: Toxicity in CD-1 mouse assessed as swelling of the lips up to 300 mg/kg, po; type: organism-based; set-up: dose 300 mg/kg, route oral; conditions: in vivo
Mus musculus [34] = test: Toxicity in CD-1 mouse assessed as alopecia up to 300 mg/kg, po; type: organism-based; set-up: dose 300 mg/kg, route oral; conditions: in vivo
Mus musculus [35] = test: Toxicity in CD-1 mouse assessed as ocular opacity up to 300 mg/kg, po; type: organism-based, Eye; set-up: dose 300 mg/kg, route oral; conditions: in vivo

| Structure (SMILES) | AUC(0-t) at 24 h [1] [µM·h] | AUC (Rattus norvegicus) [ng·h/g] | Activity (Mus musculus [4]) | Activity (Mus musculus [6]) | concentration at 4 h [9] [ng/mL] | Activity (Mus musculus [12]) | IC50 (Acyl-CoA desaturase 1) [nM] | concentration at 6 h [18] [ng/g] | Activity (Mus musculus [19]) | Cmax [20] [ng/g] | concentration at 6 h [22] [ng/g] | Activity (Mus musculus [25]) | Activity (Mus musculus [27]) | Activity (Mus musculus [28]) | Kp at 6 h [29] | further results |
| --- | --- | --- | --- | --- | --- | --- | --- | --- | --- | --- | --- | --- | --- | --- | --- | --- |
| O=C(O)c1cnc(N2CCC3(CC2)CCN(Cc2cccc(C(F)(F)F)c2)c2ccccc2O3)s1 | 1520 | 2308 | Toxic | Toxic | 1740 | Non-toxic | 8 | 345 | Toxic | 495 | 19200 | Non-toxic | Toxic | Toxic | 56 | Activity (Mus musculus [2]): Toxic; Activity (Mus musculus [3]): 20%; concentration at 4 h [5]: 135 ng/mL; Activity (Mus musculus [7]): 19%; Activity (Mus musculus [8]): 33%; Activity (Mus musculus [10]): Toxic; AUC(0-t) at 24 h [11]: 114 µM·h; Activity (Mus musculus [13]): Non-toxic; concentration at 4 h [14]: 45 ng/mL; Activity (Mus musculus [15]): Toxic; Activity (Mus musculus [16]): Non-toxic; Activity (Mus musculus [17]): Toxic; AUC(0-t) at 24 h [21]: 565 µM·h; Activity (Mus musculus [23]): Toxic; concentration at 4 h [24]: 0.64 ng/mL; Activity (Mus musculus [26]): 29% |
| CNC(=O)c1cccc(NC(=O)N2CCC(Oc3ccccc3Cl)CC2)c1 | 216 | 1435 | Toxic | Toxic | 1780 | Non-toxic | < 4 | 66 | Toxic | 599 | 529 | Non-toxic | Toxic | Toxic | 8 | Activity (Mus musculus [30]): Non-toxic; Activity (Mus musculus [31]): Toxic; Activity (Mus musculus [32]): Toxic; Activity (Mus musculus [33]): Toxic; Activity (Mus musculus [34]): Toxic; Activity (Mus musculus [35]): Toxic |
